Experimental data from ChEMBL document CHEMBL1158783, “Neoflavonoids and related constituents from Nepalese propolis and their nitric oxide production inhibitory activity” (J Nat Prod, 2005).

Assays:
J774.1 = experiment: Inhibition of LPS-induced NO production in mouse J774.1 cells after 24 hrs by Griess reagent assay; format: functional, cell-based; settings: J774.1, 24 h
Outline: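 J774.1 cells grown in RPMI 1640 with penicillin G, streptomycin and 10% FCS, seeded at 1 × 10⁵ cells/well and left to adhere for 2 h at 37 °C, 5% CO₂. Fresh medium with LPS (10 µg/mL) plus compound was then added for 24 h. Supernatant nitrite was read with Griess reagent (10 min, room temperature, A550), medium-blank corrected, and compared with an LPS-only control. IC50 taken from the mean of four determinations.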

[1] = Cytotoxicity against mouse J774.1 cells at > 50 uM by MTT assay; format: cell-based

SMILES | IC50 (J774.1) | Activity [1]
C=C[C@H](c1ccccc1)[C@@H]1C[C@@H](O)[C@@H](OC)CC1=O | 9.6 µM | –
COc1ccc2c(c1O)O[C@@H]1c3ccc(O)cc3OC[C@H]21 | 3.4 µM | –
C=C[C@H](C1=CC(=O)C(OC)=CC1=O)c1ccccc1 | 10.2 µM | –
COc1cc(O)c(C(=O)c2ccccc2)cc1O [CEAROIN] | 15.4 µM | –
O=C(/C=C/c1ccc(O)c(O)c1)OCCc1ccccc1 [CAFFEIC ACID PHENETHYL ESTER] | 4.8 µM | –
COc1ccc2c(c1)O[C@H]1c3ccc(O)c(O)c3OC[C@@H]21 | 5.4 µM | –
C=CC(c1ccccc1)[C@@H]1C[C@@H](O)C=CC1=O (stereo not given in full) | 0.5 µM | Active
C=CC(c1ccccc1)c1cc(O)c(OC)cc1O (stereo not given) [OBTUSAQUINOL] | 6.3 µM | –
C=C[C@@H](c1ccccc1)[C@@H]1C[C@@H](O)[C@@H](OC)C[C@@H]1O | 100 µM | –
C=C[C@@H](c1ccccc1)c1ccc(O)c(O)c1 | 8.4 µM | –
C=CC(c1ccccc1)[C@H]1C[C@@H](O)[C@@H](OC)CC1=O (stereo not given in full) | 9.6 µM | –
C=CC(c1ccccc1)[C@@H]1C[C@H](O)C(OC)=CC1=O (stereo not given in full) | 48.5 µM | –
C=C[C@@H](c1ccccc1)c1ccc(O)cc1O | 5.5 µM | –
COC1=CC(=O)CCC1(O)C/C=C/c1ccccc1 (stereo not given) | 19.2 µM | –
O=C(/C=C/c1ccc(O)cc1)c1ccc(O)cc1O [ISOLIQUIRITIGENIN] | 29.3 µM | –
C=C[C@@H](c1ccccc1)[C@@H]1C[C@@H](O)[C@@H](OC)CC1=O | 13.2 µM | –
C=CC(c1ccccc1)[C@H]1C[C@@H](O)C[C@@H](OC)C1=O (stereo not given in full) | 2.3 µM | –
C=CC(c1ccccc1)[C@H]1C[C@@H](O)C=CC1=O (stereo not given in full) | 0.5 µM | Active
